The source of these data is ChEMBL document CHEMBL2046390, “Carnosine analogues containing NO-donor substructures: synthesis, physico-chemical characterization and preliminary pharmacological profile” (Eur J Med Chem, 2012).

pEC50: −log10 of the molar value. The source made the active and inactive calls.

Data set [1] in a line: Antioxidant activity against CuSO4-induced LDL oxidation measured per mg of LDL product assessed as propagation rate of the oxidation at 100 uM by spectrophotometric analysis. The data set is classed as functional. In short, it runs like this:
(§1)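 Human LDL isolated by ultracentrifugation (density 1.019-1.063 g/mL), EDTA removed by desalting, diluted in 10 mM phosphate buffer pH 7.4 to 50 μg protein/mL; compound 100 μM final. Oxidation started with 2.5 μM CuSO4 at 37 °C; conjugated dienes followed at 234 nm. Lag phase versus control; propagation rate from ΔA234 over time using ε234 = 29500 M-1 cm-1.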

Data set [2] has as its system Thoracic aorta. Description: Vasodilator activity in Wistar rat endothelium-denuded thoracic aorta assessed as inhibition of L-phenylephrine-induced contraction in presence of ODQ. It counts as functional, tissue-based. In short, it runs like this:
(§2)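 Rat aortic strips equilibrated 90 min, then contracted with 1 μM L-phenylephrine. Cumulative concentration-response curves were run at the plateau, with isometric recording. EC50 is the concentration giving 50% relaxation, mean of at least 5 determinations. ODQ 1 μM was added 5 min before contraction in a separate series.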

The subject of data set [3] is Serum. The data set can be described thus: Metabolic stability of the compound in human serum at 0.5 mM after 3 hrs by RP-HPLC analysis. It counts as ADME, cell-free. To be noted: 500 µM. In a few lines: (§3)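 A 10 mM aqueous stock was added to human serum preheated to 37 °C, giving 0.5 mM final, then incubated at 37 ± 0.5 °C. Aliquots were deproteinized with acetonitrile/0.1% TFA, centrifuged, filtered and analysed by RP-HPLC on C18 with diode-array detection, using methanol/20 mM sodium acetate pH 4.5–5 mM SDS mobile phase.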

Data set [4] is described as follows: Binding affinity to Cu2+ assessed as formation of compound-cu2+ complex formation by pH-metric technique. It counts as physicochemical. In a few lines:
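Compound and CuCl2, equimolar at 1 mM in water, acidified to pH 1.8 with 0.5 N HCl, then titrated with 0.5 N KOH to pH 12.2. Run under nitrogen at 25.0 ± 0.1 °C, ionic strength 0.15 M KCl, at least three titrations. Formation constants fitted from pH-metric data.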

Data set [5] can be described thus: Antioxidant activity against CuSO4-induced LDL oxidation assessed as delta-lag time at 100 uM by spectrophotometric analysis. The data set is classed as functional. In short, it runs like this:
as §1

Data set [6] in a line: Antioxidant activity assessed as (E)-4-hydroxy-trans-2,3-nonenal scavenging activity in phosphate buffer at pH 7.4 at 1 mM after 24 hrs by reverse-phase HPLC analysis relative to control. It counts as functional. In short, it runs like this: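 HNE 50 μM incubated with compound 1 mM in 1 mM phosphate buffer pH 7.4 at 37 °C for up to 24 h. Remaining HNE measured directly by reverse-phase HPLC. Scavenging % = 100 − (HNE left with scavenger / HNE left in control × 100).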

Data set [7] in a line: Lipophilicity, log D of the compound at pH 7.4 by shake-flask method. It counts as physicochemical. The following applies: buffer. In a few lines:
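Shake-flask partition between n-octanol and phosphate buffer pH 7.4 (ionic strength 0.15 M KCl), phases presaturated 4 h. Compound about 0.1 mM in the aqueous phase; shaken about 20 min, centrifuged, aqueous concentration read by UV at 230 nm. At least 6 determinations per compound.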

The subject of data set [8] is Thoracic aorta. Description: Vasodilator activity in Wistar rat endothelium-denuded thoracic aorta assessed as inhibition of L-phenylephrine-induced contraction. The data set is classed as functional, tissue-based. In short, it runs like this: as §2
The test system of data set [9] is Rattus norvegicus. Description: Reduction of ischemia-reperfusion-induced TNFalpha level increase in Wistar rat serum at 500 mg/kg, iv by ELISA. It counts as functional, organism-based. Also noted: dose 500 mg/kg. In a few lines: (§4)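 Male Wistar rats, 210–230 g, anaesthetised with Zoletil and kept at 37 °C, underwent 30 min carotid occlusion then 24 h reperfusion; n = 5 per group. Compounds in 5% DMSO given i.v. at reperfusion onset and again after 6 h. Infarct volume from 2-mm coronal brain slices stained with 2% TTC, 37 °C, 30 min. Serum TNF-α by ELISA (pg/mL); means ± SEM.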
(In an ELISA, binding on a coated surface is turned into a signal by an enzyme label.)

The subject of data set [10] is Rattus norvegicus. The data set can be described thus: Protection against hypoxia-induced brain damage in Wistar rat ischemia-reperfusion injury model assessed as reduction of cerebral infarct volume at 500 mg/kg, iv administered at beginning of reperfusion and again after 6 hrs measured 24 hrs after reperfusion. It counts as functional, organism-based. Also noted: dose 500 mg/kg. In short, it runs like this:
as §4

Data set [11] can be described thus: Half life in human serum at 0.5 mM by RP-HPLC analysis. The data set is classed as ADME, cell-free. In a few lines: as §3
Data set [12] concerns Rattus norvegicus. The data set can be described thus: Reduction of ischemia-reperfusion-induced TNFalpha level increase in Wistar rat serum at 1 g/kg, iv by ELISA. The data set is classed as functional, organism-based. In short, it runs like this: as §4
Data set [13] has as its system Rattus norvegicus. The data set can be described thus: Protection against hypoxia-induced brain damage in Wistar rat ischemia-reperfusion injury model assessed as reduction of cerebral infarct volume at 1 g/kg, iv administered at beginning of reperfusion and again after 6 hrs measured 24 hrs after reperfusion. The data set is classed as functional, organism-based. In short, it runs like this:
as §4

Data set [14] relates to Thoracic aorta. Description: Vasodilator activity in Wistar rat endothelium-denuded thoracic aorta assessed as inhibition of L-phenylephrine-induced contraction at 1 mM. It counts as functional. In short, it runs like this:
as §2

Broadly, the logD is lipophilicity at a set pH, counting ionised and neutral species. Read a high logD as a more lipophilic compound. By pEC50 is commonly meant the EC50 on a negative log10 scale, so that one unit is a factor of ten. Consider `NCCC(=O)N[C@@H](Cc1c[nH]cn1)C(=O)NC[C@H](CO[N+](=O)[O-])O[N+](=O)[O-]`, for which the Activity in data set [1] is 5.8 nmol/min; in [4], “Active”; in [6] it was 77.6%; in data set [8] it was “Dose-dependent effect”. In addition, in data set [2], the result was inactive. The Stability result in data set [3] is reported as “Stable”. Further, in [5], the TIME turned out to be 1.47 h. In addition, the logD in [7] is -2.19. In addition, the negative logarithm of the EC50 (pEC50) in data set [8] was 4.15. The outcome in data set [9] and in [10] was Active.

A word on the half-life: it is the time needed for the level to fall by half in the phase considered. A lower half-life goes with rapid decline. In turn, `NCCC(=O)N[C@@H](Cc1cnc[nH]1)C(=O)O` [CARNOSINE] displayed a half-life at 500 µM in data set [11] of 5 min.

In the case of `CCCNC(=O)[C@H](Cc1c[nH]cn1)NC(=O)CCN`, in data set [3], the Stability result is “Stable”. Besides, the outcome in [9] was inactive. The outcome in data set [10] was Active.

In the case of `NCCC(=O)N[C@@H](Cc1c[nH]cn1)C(=O)NC[C@@H](CO[N+](=O)[O-])O[N+](=O)[O-]`, the Activity is 5.8 nmol/min in data set [1], “Active” in [4], 67.2% in data set [6] and “Dose-dependent effect” in data set [8]. In addition, the outcome in data set [2] was inactive. For the same compound, the Stability entry in data set [3] is “Stable”. The TIME in data set [5] was 1.25 h. In data set [7], this compound gave a log distribution coefficient (logD) of -2.33. Also, the pEC50 in data set [8] is 3.77.

As for `NCCC(=O)N[C@@H](Cc1c[nH]cn1)C(=O)O`, the result in data set [12] was inactive. Moreover, the outcome in [13] was Active. In addition, the Activity entry in [8] is “Dose-dependent effect”.

Regarding `NCCC(=O)N[C@@H](Cc1c[nH]cn1)C(=O)NCc1ccc(OCCCO[N+](=O)[O-])cc1`, the Activity is 6.3 nmol/min in data set [1], 74.3% in [6] and “Dose-dependent effect” in data set [8]. Further, the result in [2] was inactive. Further, the Stability result in data set [3] is “Stable”. The TIME in data set [5] is 1.17 h. Besides, in data set [7], the pH-dependent lipophilicity (logD) was -1.01. The pEC50 in data set [8] is 5.52.

For the compound `CCCOc1ccc(CNC(=O)[C@H](Cc2c[nH]cn2)NC(=O)CCN)cc1`, the Activity was 9.5 nmol/min in [1] and 73.3% in [6]. For the same compound, the Stability result in [3] is on record as “Stable”. Also, in [5], the TIME worked out at 1.07 h. For the same compound, the logD in data set [7] was -1.15.

In general, inhibition refers to the relative decrease from the control value, in per cent. Regarding `NCCC(=O)N[C@@H](Cc1c[nH]cn1)C(=O)NCCCO[N+](=O)[O-]`, the Activity was 3.9 nmol/min in data set [1], “Active” in [4], 75.4% in [6] and “Dose-dependent effect” in [8]. Moreover, in data set [2], the result was inactive. Besides, the Stability result in data set [3] was “Stable”. In [5], the TIME stood at 1.5 h. This compound displayed a logD in data set [7] of -2.43. The inhibition at 1000 µM in data set [14] worked out at 46%.
